According to ChEMBL document CHEMBL4138167, “Cytotoxicity, Hemolytic Toxicity, and Mechanism of Action of Pulsatilla Saponin D and Its Synthetic Derivatives” (J Nat Prod, 2018):
Activity calls are given as the source filed them. No cut-off for these calls is given here.

How the values were obtained:
A549 [1] = assay: Cytotoxicity against human A549 cells after 48 hrs by MTT assay; assay type: functional, cell-based; settings: A549, 48 h
[2] = Hemolytic activity against New Zealand rabbit erythrocytes measured after 60 mins; assay type: ADME, cell-based, Oryctolagus cuniculus, Erythrocyte; settings: read-out: HD50
In short: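 Nonheparinized rabbit blood; erythrocytes washed three times in PBS pH 7.4, 10% suspension; compounds from 10 mM DMSO stock diluted in PBS to 5-500 μM; 100 μL suspension plus 1 mL sample, 37 °C 60 min with periodic stirring; centrifuged, supernatant A540; distilled water = 100% hemolysis, PBS blank subtracted; triplicate; HD50 = concentration giving 50% maximal hemolysis.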

[3] = (§1) Cytotoxicity against human KBVIN cells after 72 hrs by sulforhodamine B assay; assay type: functional, cell-based
KB = assay: Cytotoxicity against human KB cells after 72 hrs by sulforhodamine B assay; assay type: functional, cell-based
MDA-MB-231 = assay: Cytotoxicity against human MDA-MB-231 cells after 72 hrs by sulforhodamine B assay; assay type: functional, cell-based; settings: for IC50: MDA-MB-231, 72 h
A549 [4] = assay: Cytotoxicity against human A549 cells after 72 hrs by sulforhodamine B assay; assay type: functional, cell-based; settings: for IC50: A549, 72 h
MCF7 = assay: Cytotoxicity against human MCF7 cells after 72 hrs by sulforhodamine B assay; assay type: functional, cell-based; settings: for IC50: MCF7, 72 h
Homo sapiens = species on record: Homo sapiens; assay: as §1; assay type: functional, cell-based
A549 [5] = assay: Induction of apoptosis in human A549 cells assessed as reduction in procaspase-3 level at 2 to 8 uM by Western blot analysis; assay type: functional, cell-based
In short: (§2)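 A549 cells exposed 24 h; lysed in Tris-Cl pH 6.8/4% SDS/glycerol/β-mercaptoethanol/PMSF/aprotinin buffer, cleared 12000g 15 min 4 °C, protein by BCA; 10-15% SDS-PAGE, PVDF transfer, primary antibodies overnight 4 °C, HRP secondaries, ECL detection; Lam A as loading control.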

A549 [6] = assay: Induction of apoptosis in human A549 cells assessed as early apoptotic cells at 8 uM after 24 hrs by Annexin-V-FITC/propidium iodide staining based flow cytometric method (reference value: 1.43%); assay type: functional
A549 [7] = assay: Induction of apoptosis in human A549 cells assessed as early apoptotic cells at 2 uM after 24 hrs by Annexin-V-FITC/propidium iodide staining based flow cytometric method (reference value: 1.43%); assay type: functional
A549 [8] = assay: Induction of apoptosis in human A549 cells assessed as early apoptotic cells at 4 uM after 24 hrs by Annexin-V-FITC/propidium iodide staining based flow cytometric method (reference value: 1.43%); assay type: functional
A549 [9] = assay: Induction of apoptosis in human A549 cells assessed as late apoptotic cells at 4 uM after 24 hrs by Annexin-V-FITC/propidium iodide staining based flow cytometric method (reference value: 2.97%); assay type: functional
A549 [10] = assay: Induction of apoptosis in human A549 cells assessed as reduction in procaspase-8 level at 2 to 8 uM by Western blot analysis; assay type: functional, cell-based; in short: as §2
A549 [11] = assay: Cell cycle arrest in human A549 cells assessed as accumulation at G1-phase at 8 uM after 24 hrs by propidium iodide staining based flow cytometric analysis (reference value: 46.6%); assay type: functional
A549 [12] = assay: Cell cycle arrest in human A549 cells assessed as accumulation at G1-phase at 4 uM after 24 hrs by propidium iodide staining based flow cytometric analysis (reference value: 46.6%); assay type: functional
A549 [13] = assay: Cell cycle arrest in human A549 cells assessed as accumulation at G1-phase at 2 uM after 24 hrs by propidium iodide staining based flow cytometric analysis (reference value: 46.6%); assay type: functional
A549 [14] = assay: Induction of apoptosis in human A549 cells assessed as late apoptotic cells at 8 uM after 24 hrs by Annexin-V-FITC/propidium iodide staining based flow cytometric method (reference value: 2.97%); assay type: functional
A549 [15] = assay: Induction of apoptosis in human A549 cells assessed as reduction in procaspase-9 level at 2 to 8 uM by Western blot analysis; assay type: functional, cell-based; in short: as §2
A549 [16] = assay: Induction of apoptosis in human A549 cells assessed as late apoptotic cells at 2 uM after 24 hrs by Annexin-V-FITC/propidium iodide staining based flow cytometric method (reference value: 2.97%); assay type: functional
A549 [17] = assay: Induction of apoptosis in human A549 cells assessed as increase in cleaved PARP level at 2 to 8 uM by Western blot analysis; assay type: functional, cell-based; in short: as §2

## C[C@@H]1O[C@@H](O[C@H]2[C@H](O[C@H]3CC[C@@]4(C)[C@@H](CC[C@]5(C)[C@@H]4C(=O)C=C4[C@@H]6CC(C)(C)CC[C@]6(C(=O)NCC(=O)O)CC[C@]45C)[C@]3(C)CO)OC[C@H](O[C@@H]3O[C@H](CO)[C@@H](O)[C@H](O)[C@H]3O)[C@@H]2O)[C@H](O)[C@H](O)[C@H]1O
A549 [1]
  IC50: > 10 µM

## C[C@@H]1O[C@@H](O[C@H]2[C@H](O[C@H]3CC[C@@]4(C)[C@@H](CC[C@]5(C)[C@@H]4C[C@H](O)[C@]46OC(=O)[C@@]7(CCC(C)(C)C[C@H]74)CC[C@]65C)[C@]3(C)CO)OC[C@H](O[C@@H]3O[C@H](CO)[C@@H](O)[C@H](O)[C@H]3O)[C@@H]2O)[C@H](O)[C@H](O)[C@H]1O
[2]
  HC50 at 1 h: 308 µM
A549 [1]
  IC50: > 10 µM

## CC(=O)OC[C@@]1(C)[C@@H]2CC[C@]3(C)[C@H](CC=C4[C@@H]5CC(C)(C)CC[C@]5(C(=O)O)CC[C@]43C)[C@@]2(C)CC[C@@H]1OC(C)=O
[3]
  IC50: 8.5 µM
KB
  IC50: 7.4 µM
MDA-MB-231
  IC50: > 10 µM
A549 [4]
  IC50: 6.2 µM
MCF7
  IC50: > 10 µM

## C[C@@H]1O[C@@H](O[C@H]2[C@H](O[C@H]3CC[C@@]4(C)[C@@H](CC[C@]5(C)[C@@H]4CC(=O)[C@]46OC(=O)[C@@]7(CCC(C)(C)C[C@H]74)CC[C@@]56C)[C@]3(C)CO)OC[C@H](O[C@@H]3O[C@H](CO)[C@@H](O)[C@H](O)[C@H]3O)[C@@H]2O)[C@H](O)[C@H](O)[C@H]1O
[2]
  HC50 at 1 h: 290 µM
A549 [1]
  IC50: > 10 µM

## C[C@@H]1O[C@@H](O[C@H]2[C@H](O[C@H]3CC[C@@]4(C)[C@@H](CC[C@]5(C)[C@@H]4CC=C4[C@@H]6CC(C)(C)CC[C@]6(C(=O)O)CC[C@]45C)[C@]3(C)CO)OC[C@H](O[C@@H]3O[C@H](CO)[C@@H](O)[C@H](O)[C@H]3O)[C@@H]2O)[C@H](O)[C@H](O)[C@H]1O [HEDERACOLCHISIDE A]
A549 [1]
  IC50: 6 µM

## CC1(C)CC[C@]2(C(=O)NCCCCCC(=O)O)CC[C@]3(C)C(=CC[C@@H]4[C@@]5(C)CC[C@H](O)[C@@](C)(CO)[C@@H]5CC[C@]43C)[C@@H]2C1
[3]
  IC50: > 10 µM
KB
  IC50: > 10 µM
MDA-MB-231
  IC50: > 10 µM
A549 [4]
  IC50: > 10 µM
MCF7
  IC50: > 10 µM

## CCOC(=O)CNC(=O)[C@]12CCC(C)(C)C[C@H]1C1=CC[C@@H]3[C@@]4(C)CC[C@H](OC(C)=O)[C@@](C)(COC(C)=O)[C@@H]4CC[C@@]3(C)[C@]1(C)CC2
[3]
  IC50: 4.9 µM
KB
  IC50: 4.2 µM
MDA-MB-231
  IC50: 5.5 µM
A549 [4]
  IC50: 4.6 µM
MCF7
  IC50: 7.7 µM

## CC(=O)O[C@H]1C(=O)[C@@]2(C)[C@H]([C@H](OC(=O)c3ccccc3)[C@]3(O)C[C@H](OC(=O)[C@H](O)[C@@H](NC(=O)c4ccccc4)c4ccccc4)C(C)=C1C3(C)C)[C@]1(OC(C)=O)CO[C@@H]1C[C@@H]2O [PACLITAXEL]
[3]
  IC50: 1.86 µM

## CC1(C)CC[C@]2(C(=O)NCC(=O)O)CC[C@]3(C)C(=CC[C@@H]4[C@@]5(C)CC[C@H](O)[C@@](C)(CO)[C@@H]5CC[C@]43C)[C@@H]2C1
[3]
  IC50: > 10 µM
KB
  IC50: > 10 µM
MDA-MB-231
  IC50: > 10 µM
A549 [4]
  IC50: > 10 µM
MCF7
  IC50: > 10 µM

## C[C@@H]1O[C@@H](O[C@H]2[C@H](O[C@H]3CC[C@@]4(C)[C@@H](CC[C@]5(C)[C@@H]4CC(=O)[C@@H]4[C@@H]6CC(C)(C)CC[C@]6(C(=O)O)CC[C@]45C)[C@]3(C)CO)OC[C@H](O[C@@H]3O[C@H](CO)[C@@H](O)[C@H](O)[C@H]3O)[C@@H]2O)[C@H](O)[C@H](O)[C@H]1O
[2]
  HC50 at 1 h: 73.1 µM
A549 [1]
  IC50: > 10 µM

## CC1(C)CC[C@]2(C(=O)O)CC[C@]3(C)C(=CC[C@@H]4[C@@]5(C)CC[C@H](O)[C@@](C)(CO)[C@@H]5CC[C@]43C)[C@@H]2C1 [HEDERAGENIN]
[3]
  IC50: > 10 µM
KB
  IC50: > 10 µM
MDA-MB-231
  IC50: > 10 µM
A549 [4]
  IC50: > 10 µM
MCF7
  IC50: > 10 µM

## CCOC(=O)CCCCCNC(=O)[C@]12CCC(C)(C)C[C@H]1C1=CC[C@@H]3[C@@]4(C)CC[C@H](OC(C)=O)[C@@](C)(COC(C)=O)[C@@H]4CC[C@@]3(C)[C@]1(C)CC2
[3]
  IC50: > 10 µM
KB
  IC50: 6.9 µM
A549 [4]
  IC50: 5.1 µM
MCF7
  IC50: > 10 µM

## CC1(C)CC[C@]2(C(=O)NCCCC(=O)O)CC[C@]3(C)C(=CC[C@@H]4[C@@]5(C)CC[C@H](O)[C@@](C)(CO)[C@@H]5CC[C@]43C)[C@@H]2C1
[3]
  IC50: > 10 µM
KB
  IC50: > 10 µM
MDA-MB-231
  IC50: > 10 µM
A549 [4]
  IC50: > 10 µM
MCF7
  IC50: > 10 µM

## C[C@@H]1O[C@@H](O[C@H]2[C@H](O[C@H]3CC[C@@]4(C)[C@@H](CC[C@]5(C)[C@@H]4C(=O)C=C4[C@@H]6CC(C)(C)CC[C@]6(C(=O)O)CC[C@]45C)[C@]3(C)CO)OC[C@H](O[C@@H]3O[C@H](CO)[C@@H](O)[C@H](O)[C@H]3O)[C@@H]2O)[C@H](O)[C@H](O)[C@H]1O
[2]
  HC50 at 1 h: 239 µM
A549 [1]
  IC50: > 10 µM

## CCOC(=O)CCCNC(=O)[C@]12CCC(C)(C)C[C@H]1C1=CC[C@@H]3[C@@]4(C)CC[C@H](OC(C)=O)[C@@](C)(COC(C)=O)[C@@H]4CC[C@@]3(C)[C@]1(C)CC2
[3]
  IC50: 5.1 µM
Homo sapiens
  Activity: Dose-dependent effect
A549 [5]
  Activity: Active
KB
  Activity: Dose-dependent effect
  IC50: 3.6 µM
MDA-MB-231
  Activity: Dose-dependent effect
A549 [6]
  Activity: 30.3%
A549 [7]
  Activity: 14.8%
A549 [8]
  Activity: 26.5%
A549 [4]
  Activity: Dose-dependent effect
  IC50: 2.8 µM
[2]
  HC50 at 1 h: > 500 µM
A549 [9]
  Activity: 4.4%
MCF7
  Activity: Dose-dependent effect
  IC50: 8.6 µM
A549 [10]
  Activity: Active
A549 [11]
  Activity: 68.4%
A549 [12]
  Activity: 61.1%
A549 [13]
  Activity: 53.4%
A549 [14]
  Activity: 4.87%
A549 [15]
  Activity: Active
A549 [16]
  Activity: 3.8%
A549 [17]
  Activity: Active
